Data as given in article PMC7063993 (ACS chemical neuroscience, 2019).

Columns and labels:
MN9D cells [1] = assay: Intracellular ROS levels by DCFH-DA in MN9D cells; format: cell-based, mouse
HepG2 cells [2] = assay: Intracellular ROS levels by DCFH-DA in HepG2 cells; format: cell-based, Human; conditions: 1 h
Procedure, shortened: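 Cells in 12-well plates loaded with 10 μM DCFH-DA in KRB-HEPES for 1 h, then washed with ice-cold buffer. Exposed to test compound in the same buffer for 1 h at 37 °C. Harvested and lysed in 0.1 M Tris (pH 7.5) with 1% Triton X-100, then cleared by centrifugation. DCF fluorescence read at Ex/Em 488/524 nm and normalized to protein content.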

[3] = tested on: MN9D cell mitochondrial membrane potential; assay: Mitochondrial membrane potential; format: cell-based, mouse; conditions: 500 μM, 1 h of incubation, TMRM
Procedure, shortened: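 MN9D cells on glass-bottomed plates loaded with 50 nM TMRM in KRB-HEPES for 45 min in the dark. Fluorescence (Ex/Em 543/573 nm) recorded from 15–20 ROIs every 5 s for 3 min as baseline. Test compound then added and recording continued every 15 s for 1 h. Background subtracted and ROI averages taken as membrane potential.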

[4] = Relative lipophilicity estimated by reverse phase HPLC retention times; format: physicochemical
MN9D cells [5] = assay: Cellular uptake into MN9D cells; format: cell-based, mouse; conditions: for Concentration dependence of MN9D cell uptake: up to 100 μM (0-100 μM for 45 min for [3], [4], [5])
Procedure, shortened: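 MN9D cells seeded at 0.25 x 10⁶ cells/well and grown 2–3 days to 70–80% confluency. Test compound in warm KRB-HEPES (pH 7.4) at 37 °C: 50 μM for 0–60 min (time course) or varying concentrations for 45 min. Cells washed in ice-cold buffer and pellets extracted with 0.1 M HClO₄. C18 reversed-phase HPLC-UV quantified against standard curves. Normalized to Bradford protein, time-zero readings subtracted.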

[6] = Uptake into isolated intact MN9D cell mitochondria; parameters: species or system mouse; conditions: 50 μM, 45 min
dopaminergic MN9D cells = assay: MTT cell viability assay, MN9D cell toxicity; format: cell-based, mouse; conditions: Asc pre-treatment 30 min, 8 μM [3] or 40 μM [1], 18 h
Procedure, shortened: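 MN9D cells in 96-well plates pretreated with ascorbate (0–500 μM) for 30 min at 37 °C. Then exposed to a fixed concentration of test compound with the same ascorbate level for 18 h at 37 °C. Read by MTT (A570 − A650) as % of controls. Parallel toxin-free wells at each ascorbate level subtracted to correct for MTT reduction by ascorbate.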

[7] = tested on: rat brain mitochondrial complex I; assay: Mitochondrial complex I; format: biochemical
[8] = tested on: dopaminergic SH-SH5Y cells; assay: MTT cell viability assay, SH-SY5Y cell toxicity; format: cell-based; conditions: read-out: IC50 (SH-SH5Y cell toxicity)
Procedure, shortened: (§1)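 Cells grown in 96-well plates to ~70–80% confluence. Medium replaced with DMEM containing test compound at varying concentrations, 18 h (12 h in one series) at 37 °C. MTT added for 2 h at 37 °C. Formazan dissolved in 50% DMF/20% SDS for 12 h at 37 °C and read as A570 minus A650. Viability expressed as % of untreated controls.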

HepG2 cells [9] = assay: MTT cell viability assay, HepG2 cell toxicity; format: cell-based, Human; conditions: same conditions/concentrations as MN9D experiments
Procedure, shortened: as §1

MN9D cells [10] = assay: Chromatin condensation test for apoptosis; format: cell-based, mouse; conditions: 200 μM [1], 12 h, 300 nM DAPI
Procedure, shortened: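 MN9D cells on glass-bottomed plates exposed to test compound for 12 h. Nuclear DAPI fluorescence (Ex/Em 358/461 nm) from chromatin condensation observed by fluorescence microscopy. Controls handled the same way without toxin.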

Row | Compound | Effect on intracellular ROS levels in HepG2 cells (HepG2 cells [2]) | Depolarization of MN9D cell mitochondrial membrane potential [3] | RT (relative lipophilicity, reverse phase HPLC retention time) [4] [min] | Concentration dependence of MN9D cell uptake (MN9D cells [5]) | Uptake into isolated intact MN9D mitochondria [6] | further results
1 | 4-(4′-methoxyphenyl-1-[2-(4-chlorophenyl)-propyl] pyridinium bromide [[3]] | did not increase | drastically | 8.39 | concentration dependent and non-saturable | accumulate efficiently in intact mitochondria with comparable efficiency | Increase of intracellular ROS level from the baseline levels (MN9D cells [1]; MN9D cells, 100 μM, 1 h, DCFH-DA): 2.5–3.0 fold
2 | 4-(4′-methoxyphenyl-1-[2-(4-fluorophenyl)-propyl]pyridinium bromide [[5]] | did not increase | very weakly | 6.97 | concentration dependent and non-saturable | accumulate efficiently in intact mitochondria with comparable efficiency | Effect on intracellular ROS levels in MN9D cells (MN9D cells [1]; MN9D cells, up to 100 μM, 1 h, DCFH-DA): did not significantly increase
3 | O=C1O[C@H]([C@@H](O)CO)C(O)=C1O [Asc, ascorbate, reference compound] |  |  |  |  |  | Effect on [1] and [3]-mediated MN9D cell death (dopaminergic MN9D cells): protects; Effect on [1]-mediated ROS production in MN9D cells (MN9D cells [1]; Asc 0-2 mM pre-incubation 1 h, then 200 μM [1] for 5 h): effectively reduces
4 | C[n+]1ccc(-c2ccccc2)cc1 [MPP^+, 1-methyl-4-phenylpyridinium] |  |  |  |  |  | Relative percent inhibition of complex I ([7]; 100 μM, rat brain mitochondrial membranes): 12.5%
5 | CC(=C[n+]1ccc(-c2ccccc2)cc1)c1ccccc1 [[1], N-(2-phenyl-1-propene)-4-phenyl-pyridinium] |  |  | 6.33 | non-saturable |  | IC50 [8]: ~50 µM; Toxicity to HepG2 cells (HepG2 cells [9]): not significantly toxic; Time course of MN9D cell uptake (MN9D cells [5]; 50 μM, up to 1 h, 37°C): linear; Chromatin condensation (nuclear DAPI fluorescence) in MN9D cell death (MN9D cells [10]): associated with chromatin condensation
6 | C=C(C)[C@H]1Cc2c(ccc3c2O[C@@H]2COc4cc(OC)c(OC)cc4[C@@H]2C3=O)O1 [rotenone] |  |  |  |  |  | Inhibition of ubiquinone dependent NADH oxidation activity of complex I ([7]; 10 μM, positive control, compared to control): more than 85%
